Assay [1] addresses Neuronal acetylcholine receptor; alpha3/beta4 (Rattus norvegicus, UniProt P04757+P12392). Put plainly: Displacement of [3H]epibatidine from rat alpha3beta4 nACHR expressed in HEK293 cells after 4 hrs by scintillation counting assay. In kind it is cell-based. The settings on record: for pKi: hek293. Background: Displacement assays read how much labelled ligand stays bound in the presence of the test substance.

The target of assay [2] is Neuronal acetylcholine receptor; alpha4/beta4 (Rattus norvegicus, UniProt P09483+P12392). Put plainly: Displacement of [3H]epibatidine from rat alpha4beta4 nACHR expressed in HEK293 cells after 4 hrs by scintillation counting assay. It counts as cell-based. The note with it: for pKi: hek293.
In assay [3] the target is T1, Neuronal acetylcholine receptor; alpha4/beta2 (Rattus norvegicus, UniProt P09483+P12390). The assay can be described thus: Displacement of [3H]epibatidine from rat alpha4beta2 nAChR expressed in HEK293 cells after 4 hrs by scintillation counting assay. In kind it is cell-based.
The nature of assay [4]: Binding affinity to Aplysia californica AChBP after 300 seconds by SPR biosensor analysis. For orientation: Surface plasmon resonance follows binding to a sensor surface in real time, without labels.
The target in assay [5] is T2, Neuronal acetylcholine receptor; alpha3/beta4 (Rattus norvegicus) (UniProt P04757+P12392). Put plainly: Agonist activity at recombinant rat alpha3beta4 nAChR expressed in HEK293 cells at 300 uM after 30 min by FLIPR potential blue assay. In kind it is cell-based. In outline: (§1)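 Stable rat α3β4 HEK293 cells were loaded with FMP dye (0.5 mg/ml) in Krebs-HEPES buffer, pH 7.4, for 30 min at 37 °C. For antagonist runs, the test compound was included in the dye buffer and EC70-EC80 ACh was then added. Fluorescence was read at ex 525/em 565 nm, 20 s before and 70 s after ligand addition, and ΔFU taken. Runs were done in duplicate, at least three times.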

Assay [6] concerns the target T3, Neuronal acetylcholine receptor subunit alpha-4/beta-2 (Mus musculus) (UniProt Q9ERK7+O70174). The assay can be described thus: Agonist activity at recombinant mouse alpha4beta2 nAChR expressed in HEK293 cells at >=100 uM after 30 min by FLIPR potential blue assay. In kind it is cell-based. Put shortly: (§2)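 FLIPR membrane potential (FMP) dye assay on α4β2-HEK293T cells. Cells were washed in Krebs buffer (pH 7.4) and loaded with dye (0.5 mg/ml) for 30 min at 37 °C. Emission at 565 nm with excitation at 525 nm was read 20 s before and 70 s after ligand addition. Response was the ΔFU between maximal levels. Duplicate wells, at least three experiments.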

Assay [7] concerns the target T3, Neuronal acetylcholine receptor subunit alpha-4/beta-2 (Mus musculus). Put plainly: Agonist activity at recombinant mouse alpha4beta2 nAChR expressed in HEK293 cells at >=30 uM after 30 min by FLIPR potential blue assay. In kind it is cell-based. Put shortly: as §2
The target is the same in assay [8]. The assay can be described thus: Agonist activity at recombinant mouse alpha4beta2 nAChR expressed in HEK293 cells at 300 uM after 30 min by FLIPR potential blue assay. It counts as cell-based. In outline:
as §2

In assay [9] the target is T2, Neuronal acetylcholine receptor; alpha3/beta4 (Rattus norvegicus). Put plainly: Antagonist activity at recombinant rat alpha3beta4 nAChR expressed in HEK293 cells assessed as inhibition of acetylcholine-induced effect at >=100 uM after 30 min by FLIPR potential blue assay. It counts as cell-based. In outline: as §1
Assay [10] addresses Neuronal acetylcholine receptor subunit alpha-4/beta-2 (Mus musculus, UniProt O70174+Q9ERK7). Put plainly: Antagonist activity at recombinant mouse alpha4beta2 nAChR expressed in HEK293 cells assessed as inhibition of acetylcholine-induced effect after 30 min by FLIPR potential blue assay. In kind it is cell-based. In outline:
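FMP dye assay on α4β2-HEK293T cells. Antagonist was dissolved in the dye-loading Krebs buffer (pH 7.4) and preincubated 30 min at 37 °C. EC70–EC80 ACh was then added as final agonist. 565 nm emission was read before and after addition, and inhibition curves were built from ΔFU at eight concentrations. IC50 fitted; duplicate, at least three experiments.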

The target in assay [11] is T1, Neuronal acetylcholine receptor; alpha4/beta2. Put plainly: Displacement of [3H]epibatidine from rat alpha4beta2 nAChR expressed in HEK293 cells after 4 hr by scintillation counting assay.
Assay [12] concerns the target Neuronal acetylcholine receptor; alpha4/beta2 (Rattus norvegicus) (UniProt P09483+P12390). Put plainly: Agonist activity at rat (alpha4)3(beta2)2 nAChR expressed in Xenopus oocyte by two electrode voltage-clamp electrophysiology assay relative to acetylcholine. Put shortly: (§3)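 Xenopus laevis oocytes were injected with about 25 ng total cRNA for rat α4 and β2. The α4:β2 ratio was 1:4 for (α4)2(β2)3 and 10:1 for (α4)3(β2)2. Oocytes were kept at 15-18 °C and recorded 2-5 days later, clamped at -60 mV. Peak currents were taken across 10 nM-10 mM agonist, with 10 min washes between applications. Currents were normalised on the same oocyte to ACh, 300 µM at (α4)2(β2)3 and 1 mM at (α4)3(β2)2.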

The target of assay [13] is T1, Neuronal acetylcholine receptor; alpha4/beta2. The assay can be described thus: Agonist activity at rat (alpha4)3(beta2)2 nAChR expressed in Xenopus oocyte by two electrode voltage-clamp electrophysiology assay. In outline:
as §3

The target is the same in assay [14]. Put plainly: Agonist activity at rat (alpha4)2(beta2)3 nAChR expressed in Xenopus oocyte by two electrode voltage-clamp electrophysiology assay. Put shortly: as §3
On the technique in general: Two-electrode voltage clamp holds a large cell at a set potential and records current.

Molecules are shown by their SMILES. Calls of active or inactive are those of the source. The rule behind the calls is not given here. Where only a bound is given, the exact number is not on record here.

Neuronal acetylcholine receptor; alpha4/beta4, sequence (P09483 whole entry): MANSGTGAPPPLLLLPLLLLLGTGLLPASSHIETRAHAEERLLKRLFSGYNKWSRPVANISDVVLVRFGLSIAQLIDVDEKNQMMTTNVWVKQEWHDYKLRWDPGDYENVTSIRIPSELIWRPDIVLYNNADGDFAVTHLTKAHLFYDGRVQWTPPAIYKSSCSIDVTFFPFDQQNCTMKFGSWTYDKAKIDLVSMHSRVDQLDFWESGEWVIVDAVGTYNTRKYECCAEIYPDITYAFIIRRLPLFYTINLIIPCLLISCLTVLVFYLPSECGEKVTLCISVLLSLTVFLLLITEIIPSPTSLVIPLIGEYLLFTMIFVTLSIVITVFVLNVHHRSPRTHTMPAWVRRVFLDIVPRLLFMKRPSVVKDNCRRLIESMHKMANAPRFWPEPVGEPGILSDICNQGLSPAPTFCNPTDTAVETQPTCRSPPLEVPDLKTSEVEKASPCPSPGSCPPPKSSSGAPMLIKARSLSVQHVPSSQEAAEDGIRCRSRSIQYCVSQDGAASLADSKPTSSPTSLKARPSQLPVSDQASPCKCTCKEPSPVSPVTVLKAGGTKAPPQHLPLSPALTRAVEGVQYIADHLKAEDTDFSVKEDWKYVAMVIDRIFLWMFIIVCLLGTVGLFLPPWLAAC
Neuronal acetylcholine receptor; alpha4/beta4, sequence (P12392 whole entry): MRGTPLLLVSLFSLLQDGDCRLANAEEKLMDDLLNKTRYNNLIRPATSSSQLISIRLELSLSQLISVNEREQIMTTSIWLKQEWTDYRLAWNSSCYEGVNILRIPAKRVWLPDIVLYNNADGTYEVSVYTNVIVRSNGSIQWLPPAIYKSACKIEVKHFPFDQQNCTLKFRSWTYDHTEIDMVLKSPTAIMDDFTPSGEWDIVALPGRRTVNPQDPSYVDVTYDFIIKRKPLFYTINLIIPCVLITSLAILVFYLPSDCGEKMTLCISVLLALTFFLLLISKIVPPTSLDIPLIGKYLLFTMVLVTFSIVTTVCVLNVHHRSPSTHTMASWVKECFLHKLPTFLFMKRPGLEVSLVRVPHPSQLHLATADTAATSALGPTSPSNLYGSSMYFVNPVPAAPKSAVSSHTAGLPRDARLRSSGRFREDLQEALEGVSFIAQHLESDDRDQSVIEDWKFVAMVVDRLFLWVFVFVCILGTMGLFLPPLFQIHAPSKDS
T1 sequence (P09483 whole entry): as the sequence (P09483 whole entry) above
T1 sequence (P12390 whole entry): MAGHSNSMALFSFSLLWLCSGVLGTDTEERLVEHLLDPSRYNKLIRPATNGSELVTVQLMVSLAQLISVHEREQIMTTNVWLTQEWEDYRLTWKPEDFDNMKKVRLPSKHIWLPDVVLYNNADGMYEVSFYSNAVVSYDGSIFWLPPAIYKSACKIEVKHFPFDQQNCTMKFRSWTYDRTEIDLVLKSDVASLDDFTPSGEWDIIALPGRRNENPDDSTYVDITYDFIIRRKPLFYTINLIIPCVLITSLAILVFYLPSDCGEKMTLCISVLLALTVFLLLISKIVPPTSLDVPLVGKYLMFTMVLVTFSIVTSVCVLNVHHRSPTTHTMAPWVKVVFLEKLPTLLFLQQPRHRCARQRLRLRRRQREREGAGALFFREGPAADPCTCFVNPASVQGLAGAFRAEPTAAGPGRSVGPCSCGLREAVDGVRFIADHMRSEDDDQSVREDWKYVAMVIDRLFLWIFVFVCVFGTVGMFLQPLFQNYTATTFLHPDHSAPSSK
T3 sequence (O70174 31-629 partner limits assumed): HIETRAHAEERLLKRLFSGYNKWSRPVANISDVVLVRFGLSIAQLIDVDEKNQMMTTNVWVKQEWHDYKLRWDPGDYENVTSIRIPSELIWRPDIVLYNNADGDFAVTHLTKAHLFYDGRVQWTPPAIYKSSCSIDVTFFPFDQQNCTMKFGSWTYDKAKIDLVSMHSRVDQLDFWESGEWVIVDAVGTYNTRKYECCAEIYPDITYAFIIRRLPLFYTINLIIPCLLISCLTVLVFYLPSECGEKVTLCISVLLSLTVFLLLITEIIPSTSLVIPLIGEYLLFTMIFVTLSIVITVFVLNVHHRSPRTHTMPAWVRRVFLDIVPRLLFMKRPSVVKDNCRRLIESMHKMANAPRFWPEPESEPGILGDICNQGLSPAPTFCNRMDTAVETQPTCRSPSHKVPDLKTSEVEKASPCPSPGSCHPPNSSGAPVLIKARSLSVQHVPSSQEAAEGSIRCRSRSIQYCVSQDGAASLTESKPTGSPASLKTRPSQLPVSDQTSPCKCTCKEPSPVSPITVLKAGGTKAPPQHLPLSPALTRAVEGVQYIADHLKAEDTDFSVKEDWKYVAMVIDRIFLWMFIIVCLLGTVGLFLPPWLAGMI
T3 sequence (Q9ERK7 26-501 limits assumed): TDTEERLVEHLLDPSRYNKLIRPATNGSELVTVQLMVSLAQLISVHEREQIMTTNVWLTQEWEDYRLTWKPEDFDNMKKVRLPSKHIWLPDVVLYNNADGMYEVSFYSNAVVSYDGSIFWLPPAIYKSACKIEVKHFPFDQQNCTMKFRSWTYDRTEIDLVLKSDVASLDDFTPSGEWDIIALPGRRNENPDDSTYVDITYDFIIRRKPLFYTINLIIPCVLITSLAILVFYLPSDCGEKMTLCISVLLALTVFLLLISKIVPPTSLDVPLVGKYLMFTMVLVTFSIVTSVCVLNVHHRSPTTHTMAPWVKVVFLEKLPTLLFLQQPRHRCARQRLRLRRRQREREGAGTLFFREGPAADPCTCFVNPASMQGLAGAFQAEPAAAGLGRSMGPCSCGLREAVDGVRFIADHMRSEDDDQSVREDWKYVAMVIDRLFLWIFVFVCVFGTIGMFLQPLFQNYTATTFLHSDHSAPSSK
Neuronal acetylcholine receptor; alpha3/beta4, sequence (P04757 whole entry): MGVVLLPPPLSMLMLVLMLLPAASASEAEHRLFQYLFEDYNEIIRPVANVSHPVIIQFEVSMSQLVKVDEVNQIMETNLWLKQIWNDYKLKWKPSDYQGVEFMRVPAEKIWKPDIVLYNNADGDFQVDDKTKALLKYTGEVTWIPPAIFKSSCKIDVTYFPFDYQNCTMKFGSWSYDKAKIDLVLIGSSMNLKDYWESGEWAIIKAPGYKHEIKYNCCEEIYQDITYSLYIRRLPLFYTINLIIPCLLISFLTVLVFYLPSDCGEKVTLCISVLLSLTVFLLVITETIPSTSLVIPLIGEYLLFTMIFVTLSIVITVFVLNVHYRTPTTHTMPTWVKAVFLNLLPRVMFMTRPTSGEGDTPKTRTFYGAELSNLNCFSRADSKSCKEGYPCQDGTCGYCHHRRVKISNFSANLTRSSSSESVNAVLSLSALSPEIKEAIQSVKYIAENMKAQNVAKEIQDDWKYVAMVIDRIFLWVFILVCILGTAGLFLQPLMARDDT
Neuronal acetylcholine receptor; alpha3/beta4, sequence (P12392 whole entry): as the sequence (P12392 whole entry) above
Neuronal acetylcholine receptor subunit alpha-4/beta-2, sequence (Q9ERK7 whole entry): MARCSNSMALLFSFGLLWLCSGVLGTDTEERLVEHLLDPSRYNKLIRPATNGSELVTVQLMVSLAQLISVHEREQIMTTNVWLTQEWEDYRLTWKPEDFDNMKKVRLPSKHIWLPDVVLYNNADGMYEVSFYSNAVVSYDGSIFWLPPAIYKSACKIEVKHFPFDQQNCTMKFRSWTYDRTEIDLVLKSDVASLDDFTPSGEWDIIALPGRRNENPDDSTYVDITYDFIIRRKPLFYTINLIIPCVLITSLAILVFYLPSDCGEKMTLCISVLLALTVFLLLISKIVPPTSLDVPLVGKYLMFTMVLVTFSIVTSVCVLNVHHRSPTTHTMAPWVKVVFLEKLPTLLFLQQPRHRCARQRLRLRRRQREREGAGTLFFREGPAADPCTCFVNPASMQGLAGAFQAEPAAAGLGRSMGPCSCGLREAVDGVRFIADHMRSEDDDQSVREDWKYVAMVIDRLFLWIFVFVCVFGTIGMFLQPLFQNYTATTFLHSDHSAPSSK
Neuronal acetylcholine receptor subunit alpha-4/beta-2, sequence (O70174 whole entry): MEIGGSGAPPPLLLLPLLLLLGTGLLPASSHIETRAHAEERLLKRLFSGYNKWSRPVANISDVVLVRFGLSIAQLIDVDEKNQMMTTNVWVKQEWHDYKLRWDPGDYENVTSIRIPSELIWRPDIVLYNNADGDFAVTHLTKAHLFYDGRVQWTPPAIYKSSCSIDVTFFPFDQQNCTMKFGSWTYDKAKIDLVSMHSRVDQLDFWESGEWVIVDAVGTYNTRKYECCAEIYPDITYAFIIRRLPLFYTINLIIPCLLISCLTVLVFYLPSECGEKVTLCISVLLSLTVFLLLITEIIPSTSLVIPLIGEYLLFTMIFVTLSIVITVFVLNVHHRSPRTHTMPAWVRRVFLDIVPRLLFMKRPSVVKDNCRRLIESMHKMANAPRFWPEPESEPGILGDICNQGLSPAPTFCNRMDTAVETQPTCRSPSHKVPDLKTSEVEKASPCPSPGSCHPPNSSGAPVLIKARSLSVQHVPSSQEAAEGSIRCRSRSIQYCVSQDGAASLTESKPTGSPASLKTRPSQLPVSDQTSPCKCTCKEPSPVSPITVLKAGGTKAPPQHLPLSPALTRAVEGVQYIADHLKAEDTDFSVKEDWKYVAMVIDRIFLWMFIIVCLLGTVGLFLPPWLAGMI

Turning to `c1ccc(CN2CCN(c3cccnc3)CC2)cc1`, the Ki in assay [1] (read-out: Ki) was above 300 µM; in assay [1] (read-out: pKi (converted)), above 316 µM; in assay [2] it was 100 µM; in assay [3], 9.6 µM.

`CNC(=O)OCCC(CCC(O)c1ccccc1)N(C)C` (stereo not drawn): the Ki in assay [1] (read-out: Ki) is above 300 µM; in assay [1] (read-out: pKi (converted)), above 316 µM; in [2], 100 µM; in [3], 100 µM.

Take `CNC(=O)OCCC(C)N(C)CC(O)c1ccccc1` (stereo not drawn): the Ki came out at 1000 µM in assay [1] (read-out: Ki), 300 µM in assay [2] and 300 µM in assay [3].

On to `CNC(=O)OCCC(C)N(C)CCCc1ccccc1` (stereo not drawn), for which the pKi in assay [1] and in assay [2] was below 3 throughout. Further, the Ki was above 1000 µM in assay [1] (read-out: Ki), above 1000 µM in [2] and 50 µM in assay [3].

In assay [4], `CN1[C@@H](CC(=O)c2ccccc2)CCC[C@H]1C[C@H](O)c1ccccc1` [LOBELINE] yielded a Kd of 0.013 µM and a pKd of 7.9.

In the case of `c1ccc(CCCN2CCN(c3cccnc3)CC2)cc1`, the Ki came out at 20 µM in assay [1] (read-out: Ki), 3.5 µM in assay [2] and 0.49 µM in assay [3]. Besides, the outcome in assay [5] and in assay [6] was Active.

Take `c1ccc(CCCN2CCCN(c3cccnc3)CC2)cc1`: the Ki in assay [1] (read-out: Ki) worked out at 3.8 µM; in [2], 3.8 µM; in assay [3], 0.082 µM. For the same compound, in assay [4], the Kd is above 1 µM. In [4], this compound registered a pKd below 6.

For the compound `CN(C)C(CCCCc1ccccc1)CCOc1nccn1C` (stereo not drawn), the Ki came to 8.3 µM in assay [1] (read-out: Ki), 3.7 µM in assay [2] and 0.76 µM in assay [3]. Moreover, the outcome in [7] was Active.

In assay [1], `CC(CCOC(=O)N(C)C)N(C)CC(O)Cc1ccccc1` (stereo not drawn) displayed a pKi below 3. Further, the Ki was above 1000 µM in assay [1] (read-out: Ki), 100 µM in assay [2] and 500 µM in assay [3].

For `c1ccc(CCN2CCN(c3cccnc3)CC2)cc1`, the result in [8] and in assay [5] was Active. In addition, the Ki in assay [1] (read-out: Ki) was 8.2 µM; in [2], 8.9 µM; in assay [3] it was 0.56 µM.

Take `c1ccc(CCN2CCCN(c3cccnc3)CC2)cc1`: the Ki in assay [1] (read-out: Ki) is 3.4 µM; in assay [2], 2.4 µM; in assay [3] it was 0.11 µM.

For the compound `CN(C)C(=O)OCCC(CCCCc1ccccc1)N(C)C` (stereo not drawn), the figures for the Ki in [1] (read-out: Ki), in assay [2] and in assay [3] were 11 µM, 4.4 µM and 1.1 µM, respectively. For the same compound, the outcome in assay [5] and in assay [6] was Active.

On to `CN(C)C(=O)OCCC(CCCc1ccccc1)N(C)C` (stereo not drawn), for which the Ki in assay [1] (read-out: Ki) is 13 µM; in assay [2], 4.9 µM; in [3] it was 1.9 µM. Besides, the outcome in [5] and in assay [6] was Active.

As to `CNC(=O)OCCC(CCCCCc1ccccc1)N(C)C` (stereo not drawn), the Ki turned out to be 50 µM in assay [1] (read-out: Ki), 4.5 µM in [2] and 2.7 µM in [3].

In the case of `CNC(=O)OCCC(C)N(C)CCc1ccccc1` (stereo not drawn), the Ki in [1] (read-out: Ki) is 300 µM; in assay [2], 300 µM; in assay [3], 30 µM.

Turning to `C(=C\N1CCCN(c2cccnc2)CC1)/c1ccccc1`, the Ki came to 2.9 µM in assay [1] (read-out: Ki), 1.6 µM in assay [2] and 0.099 µM in [3]. The inhibition entry in assay [9] is “inactive”. For the same compound, in [10], the IC50 amounted to 1.1 µM.

For the compound `CN(C)C(=O)OCCC(COc1ccccn1)N(C)C` (stereo not drawn), the results for the Ki in [1] (read-out: Ki), in [2] and in [3] were 300 µM, 300 µM and 100 µM, respectively.

Regarding `CNC(=O)OCCC(CCCCc1ccccc1)N(C)C` (stereo not drawn), the Ki in assay [1] (read-out: Ki) was 100 µM; in [2], 30 µM; in [3], 3.6 µM. Also, the result in [5] and in [6] was Active.

Turning to `c1cncc(N2CCCNCC2)c1`, the Ki in [11] was 0.00072 µM.

`CN(C)C(=O)OCCC(COc1ccc(F)cc1)N(C)C` (stereo not drawn): the results for the Ki in assay [1] (read-out: Ki), in assay [2] and in assay [3] were 300 µM, 100 µM and 500 µM, respectively.

Regarding `CC(CCOC(=O)N(C)C)N(C)CCCc1ccccc1` (stereo not drawn), the pKi in assay [1] and in [2] was below 3 throughout. Besides, the Ki in [1] (read-out: Ki) was above 1000 µM; in assay [2], above 1000 µM; in assay [3], 300 µM.

Consider `Brc1ccc(N2CCCN(CCCc3ccccc3)CC2)cn1`, for which the Ki turned out to be 2.2 µM in [1] (read-out: Ki), 1.5 µM in [2] and 0.82 µM in assay [3].

`c1ccc(CN2CCCN(c3cccnc3)CC2)cc1` had an Rmax in assay [12] of 6. Further, the Ki in [1] (read-out: Ki) was 2.6 µM; in assay [2] it was 3.4 µM; in assay [3], 0.104 µM. Moreover, the EC50 in assay [13] is 7.9 µM; in [14], 1.8 µM. Also, the Kd in assay [4] is above 1 µM. This compound had a pKd in [4] below 6.

Turning to `CN(C)C(=O)OCCC(CCC(O)c1ccccc1)N(C)C` (stereo not drawn), the Ki is 5.9 µM in [1] (read-out: Ki), 6.03 µM in assay [1] (read-out: pKi (converted)), 6.7 µM in assay [2] and 30 µM in assay [3].

For the compound `Brc1cccc(CCN2CCCN(c3cccnc3)CC2)c1`, the Ki in [1] (read-out: Ki) was determined as 0.78 µM; in assay [2], 1.9 µM; in [3] it was 0.13 µM.

With `CNC(=O)OCCC(CCCc1ccccc1)N(C)C` (stereo not drawn), the Ki in [1] (read-out: Ki) turned out to be 100 µM; in assay [2] it was 30 µM; in assay [3], 11 µM. Also, the result in assay [5] and in assay [6] was Active.

Regarding `CNC(=O)OCCC(C)N(C)Cc1ccccc1` (stereo not drawn), the Ki in assay [1] (read-out: Ki), in [2] and in assay [3] was 300 µM in each case.

Usually pKi stands for the negative decadic logarithm of the Ki, by convention in mol/L. A low value points to a high Ki. As a reminder, the Kd is the equilibrium constant for the complex coming apart. Lower therefore signals tighter binding. The term pKd denotes the negative decadic logarithm of the Kd, by convention in mol/L. In general, IC50 refers to the concentration that gives 50% inhibition. The term EC50 denotes the concentration needed to bring the measured effect to its halfway point.

The values above are taken from ChEMBL document CHEMBL3616394 (Eur J Med Chem, 2015).
